Results published in ChEMBL document CHEMBL1159058, “Triazoloacridin-6-ones as novel inhibitors of the quinone oxidoreductases NQO1 and NQO2” (Bioorg Med Chem, 2010).

Tests used:
[1] = target: T1, Ribosyldihydronicotinamide dehydrogenase [quinone] (Homo sapiens, UniProt P16083); assay: Inhibition of human recombinant NQO2 by spectrophotometry
T1 sequence (P16083 whole entry): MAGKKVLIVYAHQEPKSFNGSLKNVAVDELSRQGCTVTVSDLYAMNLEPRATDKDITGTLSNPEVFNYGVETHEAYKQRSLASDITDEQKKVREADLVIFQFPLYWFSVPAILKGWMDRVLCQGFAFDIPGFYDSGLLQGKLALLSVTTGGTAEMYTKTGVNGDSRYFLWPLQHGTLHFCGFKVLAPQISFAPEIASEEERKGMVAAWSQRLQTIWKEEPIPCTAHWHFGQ
Outline: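 Recombinant human NQO2 was diluted in 50 mM phosphate to give about 0.1 absorbance/min. Reaction mix: 50 mM phosphate pH 7.4 with 200 µM NRH as cofactor, 40 µM DCPIP and inhibitor in DMSO (1.0% v/v final), 37 °C. DCPIP reduction was followed at 600 nm.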

[2] = tested on: HCT-116; assay: Cytotoxicity against human HCT116 cells after 24 hrs by MTT assay; type: functional, cell-based; conditions: HCT-116, 24 h
Outline: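 HCT116 cells were kept in RPMI 1640 with 10% FCS and 2 mM L-glutamine, plated at 2 × 10³ cells/well, 37 °C, 5% CO₂. Drug was given for 24 h, then removed, and cells regrew 3 days in fresh medium. Read-out was MTT for 4 h, formazan dissolved in DMSO, OD read. IC50 is 50% OD reduction vs untreated/vehicle controls. At least three repeats.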

[3] = tested on: HCT-116; assay: Cytotoxicity against human HCT116 cells after 96 hrs by MTT assay; type: functional, cell-based; conditions: HCT-116, 96 h
Outline: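 HCT116 cells were grown in RPMI 1640 with 10% FCS and 2 mM L-glutamine, seeded at 2 × 10³ cells/well, 37 °C, 5% CO₂. Drug exposure was continuous for 4 days at 37 °C. MTT was then added for 4 h and formazan dissolved in DMSO for OD reading. IC50 is 50% OD drop relative to untreated and/or vehicle cells. At least three repeats.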

[4] = tested on: Nucleic Acid; assay: Binding affinity to salmon sperm DNA assessed as change in melting temperature at 10 uM under high salt concentration by spectrophotometry; type: nucleic-acid assay; conditions: Salmonidae
Outline: (§1)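 Salmon sperm DNA at 20 µg/ml was treated with 10 µM compound at high (physiological) or low salt; the low-salt buffer was 7.5 mM NaH₂PO₄, 1 mM EDTA, pH 7.0. Cuvettes were heated from 37 to 98 °C with A260 read every degree. Tm change is in °C, SD from three independent experiments.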

[5] = tested on: Nucleic Acid; assay: Binding affinity to salmon sperm DNA assessed as change in melting temperature at 10 uM under low salt concentration by spectrophotometry; type: nucleic-acid assay; conditions: Salmonidae; outline: as §1
[6] = target: NAD(P)H dehydrogenase [quinone] 1 (Homo sapiens, UniProt P15559); assay: Inhibition of human recombinant NQO1 by spectrophotometry
[7] = tested on: Nucleic Acid; assay: Binding affinity to salmon sperm DNA assessed as melting temperature at 10 uM under low salt concentration by spectrophotometry; type: nucleic-acid assay; conditions: Salmonidae

Chain of NAD(P)H dehydrogenase [quinone] 1 (P15559 whole entry): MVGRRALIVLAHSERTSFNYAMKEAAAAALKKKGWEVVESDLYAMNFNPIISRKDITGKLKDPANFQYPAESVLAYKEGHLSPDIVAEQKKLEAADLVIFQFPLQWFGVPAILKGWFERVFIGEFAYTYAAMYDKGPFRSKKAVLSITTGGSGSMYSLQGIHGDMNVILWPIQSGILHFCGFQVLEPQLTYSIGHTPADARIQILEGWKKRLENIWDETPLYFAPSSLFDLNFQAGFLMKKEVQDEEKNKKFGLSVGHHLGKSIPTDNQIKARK

Row | Compound | IC50 [1] [µM] | IC50 [2] [µM] | IC50 [3] [µM] | ΔTm [4] [°C] | ΔTm [5] [°C] | IC50 [6] [µM] | Tm [7] [°C]
1 | COc1ccc2c(c1)c(=O)c1c(NCCCO)ccc3nnn2c31 | 0.517 | 1.5 | 0.627 | 0.19 | 3.2 | – | –
2 | O=c1c2ccccc2n2nnc3ccc(NCCCO)c1c32 | 0.483 | 0.99 | 0.63 | 1.48 | 3 | – | –
3 | CN(C)CCNc1ccc2nnn3c4ccc(F)cc4c(=O)c1c23 | 0.783 | 1.2 | 0.465 | 0.03 | 2.6 | – | –
4 | C[N+](C)([O-])CCNc1ccc2nnn3c4ccccc4c(=O)c1c23 | 0.167 | 80 | 23.8 | 0.22 | 0.5 | – | –
5 | C[N+](C)([O-])CCNc1ccc2nnn3c4ccc(Br)cc4c(=O)c1c23 | 0.117 | 48 | 12 | 0.45 | 0.1 | – | –
6 | CC(C)CCNc1ccc2nnn3c4ccccc4c(=O)c1c23 | 0.427 | 3.2 | 0.815 | 0.23 | 2 | – | –
7 | CN(C)CCNc1ccc2nnn3c4ccc(Br)cc4c(=O)c1c23 | 1.48 | 1.6 | 0.495 | 0.2 | 2.6 | – | –
8 | CN(C)CCNc1ccc2nnn3c4ccccc4c(=O)c1c23 | 1.83 | 20.5 | 12.4 | 0.33 | 1.7 | 1.8 | –
9 | COc1ccc2c(c1)c(=O)c1c(NCC[N+](C)(C)[O-])ccc3nnn2c31 | 0.098 | 57 | 18.8 | 0.3 | 0.15 | – | 80
10 | COc1ccc(Nc2ccc3nnn4c5ccccc5c(=O)c2c34)cc1 | 0.098 | 1.9 | 0.63 | 0.19 | 0.2 | – | –
11 | O=c1c2cc(Br)ccc2n2nnc3ccc(NCCCO)c1c32 | 0.987 | 2.8 | 0.715 | 0.42 | 3 | – | –
12 | O=c1c2ccccc2n2nnc3ccc(NCCc4ccccc4)c1c32 | 0.567 | 3.5 | 0.803 | 0.31 | 1.7 | 3.28 | –
13 | COc1ccc2c(c1)c(=O)c1c(NCCN(C)C)ccc3nnn2c31 | 1.33 | 1 | 0.333 | 0.08 | 2.9 | 0.111 | 83
14 | COc1ccc2c(c1)c(=O)c1c(NCCc3ccccc3)ccc3nnn2c31 | 0.35 | 12.5 | 0.711 | 0.08 | 1.7 | 3.93 | –
15 | COc1cccc2c1C(=O)c1c(O)c3c(c(O)c1C2=O)C[C@@](O)(C(=O)CO)C[C@@H]3O[C@H]1C[C@H](N)[C@H](O)[C@H](C)O1 | – | – | – | – | 8 | – | 88
16 | CC(C)CCNc1ccc2nnn3c4ccc(Br)cc4c(=O)c1c23 | 0.767 | 27 | 7 | 0.09 | 1.9 | – | –
